Measurements: article PMC12238359 (Scientific Reports, 2025)

Tests used:
HepG2 cells [1] = test: Colony formation assay; format: cell-based; settings: HepG2, 14 days
Summary of the method: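 HepG2 cells were plated at 1000 per well in 6-well plates. After 24 h they were treated with a range of concentrations, with the medium refreshed every other day, and kept in fresh medium for 10–14 days. Colonies were fixed in methanol for 15 min, stained with 0.5% crystal violet for 15 min, photographed and counted manually.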

HepG2 = test: In vitro anti-proliferation assay; format: cell-based
HDAC1 = HDAC1 (Homo sapiens, UniProt Q13547); test: HDAC inhibitory assay, HDAC1; format: biochemical
Chain of HDAC1 (Q13547 whole entry): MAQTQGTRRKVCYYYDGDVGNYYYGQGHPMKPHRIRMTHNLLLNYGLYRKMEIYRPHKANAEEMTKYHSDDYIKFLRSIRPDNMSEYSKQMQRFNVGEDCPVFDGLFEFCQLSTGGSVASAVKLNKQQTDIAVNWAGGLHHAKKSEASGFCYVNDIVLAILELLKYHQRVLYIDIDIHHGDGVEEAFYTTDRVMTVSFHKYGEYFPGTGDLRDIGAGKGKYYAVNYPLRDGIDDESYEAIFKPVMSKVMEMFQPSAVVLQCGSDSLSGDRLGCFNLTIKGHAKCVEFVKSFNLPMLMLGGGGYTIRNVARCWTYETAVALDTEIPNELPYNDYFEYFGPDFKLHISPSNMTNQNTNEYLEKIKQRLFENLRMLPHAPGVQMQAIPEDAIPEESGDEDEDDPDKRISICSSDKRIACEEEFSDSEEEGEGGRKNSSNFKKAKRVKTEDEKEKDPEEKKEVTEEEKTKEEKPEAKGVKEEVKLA

Cl-PARP, Cl-caspase 3 = test: Western blot of apoptotic proteins; format: cell-based; settings: HepG2, 24 h
Summary of the method: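 Treated HepG2 lysates (24 h exposure, RIPA buffer with protease inhibitors, BCA-normalised) were denatured at 100 °C for 5 min and run on 10–15% SDS-PAGE, then transferred to PVDF. Membranes were blocked in 5% milk, with primary antibody overnight at 4 °C and HRP secondary for 1 h at room temperature, and developed by ECL. Band intensity was normalised to β-actin; mean ± SD of three separate experiments.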

acetylated H3/H4 = test: Western blot of acetylated histone levels in HepG2 cells; format: cell-based; settings: HepG2, 0.2, 0.5 µM, 24 h
Summary of the method: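 HepG2 cells were exposed to the test compound for 24 h, then lysed in RIPA buffer with protease inhibitors (10 min on ice) and centrifuged at 4 °C. Protein was measured by BCA, and equal amounts were denatured at 100 °C for 5 min. Blots were run on 10–15% SDS-PAGE and transferred to PVDF. Anti-acetyl-H3 was used at 1:1000, overnight at 4 °C, then HRP secondary antibody for 1 h at room temperature, with ECL detection. Bands were quantified against β-actin; mean ± SD of three separate experiments.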

HepG2 cells [2] = test: Cell cycle analysis by flow cytometry; format: cell-based; settings: HepG2, 0.5μM; for G2/M: control 25.34%; for S: control 32.99%; for G0/G1: control 41.67%
γH2AX = γH2AX immunofluorescence assay; format: cell-based; settings: HepG2, 24 h, in comparison to SAHA
Summary of the method: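 HepG2 cells were grown on coverslips at 1 × 10^5 per well and treated over a concentration range for 24 h. Cells were fixed in 4% formaldehyde, then blocked and permeabilised in PBS-BSA with 0.3% Triton X-100 for 15 min at room temperature. Anti-γH2AX was applied overnight at 4 °C, then goat anti-rabbit IgG (1:500) for 30 min at room temperature. Nuclei were counterstained with DAPI and imaged by confocal microscopy.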

CDK4 and Cyclin D1 = test: Western blot of cell cycle regulators; format: cell-based; settings: HepG2, 24 h
Summary of the method: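 For the immunoblot, HepG2 cells were treated at several concentrations for 24 h and lysed in RIPA buffer with protease inhibitors. Equal BCA-quantified protein was boiled for 5 min and resolved on 10–15% SDS-PAGE, then transferred to PVDF. Blots were blocked in 5% milk, incubated with primary antibody overnight at 4 °C and HRP secondary for 1 h, and detected by ECL. Band densities were quantified, with β-actin as loading control.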

HepG2 cells [3] = test: Lactate dehydrogenase; format: cell-based; settings: HepG2, 24 h
Summary of the method: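 HepG2 cells were seeded at 1 × 10^4 per well and exposed to a range of test compound concentrations for 24 h. Culture supernatant was mixed with LDH detection reagent and kept 30 min in the dark at ambient temperature. OD was read at 490 nm, with each sample in triplicate.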

HDAC6 = biological target: T1, HDAC6 (Homo sapiens, UniProt Q9UBN7); test: HDAC inhibitory assay, HDAC6; format: biochemical
T1 sequence (Q9UBN7 1-1215): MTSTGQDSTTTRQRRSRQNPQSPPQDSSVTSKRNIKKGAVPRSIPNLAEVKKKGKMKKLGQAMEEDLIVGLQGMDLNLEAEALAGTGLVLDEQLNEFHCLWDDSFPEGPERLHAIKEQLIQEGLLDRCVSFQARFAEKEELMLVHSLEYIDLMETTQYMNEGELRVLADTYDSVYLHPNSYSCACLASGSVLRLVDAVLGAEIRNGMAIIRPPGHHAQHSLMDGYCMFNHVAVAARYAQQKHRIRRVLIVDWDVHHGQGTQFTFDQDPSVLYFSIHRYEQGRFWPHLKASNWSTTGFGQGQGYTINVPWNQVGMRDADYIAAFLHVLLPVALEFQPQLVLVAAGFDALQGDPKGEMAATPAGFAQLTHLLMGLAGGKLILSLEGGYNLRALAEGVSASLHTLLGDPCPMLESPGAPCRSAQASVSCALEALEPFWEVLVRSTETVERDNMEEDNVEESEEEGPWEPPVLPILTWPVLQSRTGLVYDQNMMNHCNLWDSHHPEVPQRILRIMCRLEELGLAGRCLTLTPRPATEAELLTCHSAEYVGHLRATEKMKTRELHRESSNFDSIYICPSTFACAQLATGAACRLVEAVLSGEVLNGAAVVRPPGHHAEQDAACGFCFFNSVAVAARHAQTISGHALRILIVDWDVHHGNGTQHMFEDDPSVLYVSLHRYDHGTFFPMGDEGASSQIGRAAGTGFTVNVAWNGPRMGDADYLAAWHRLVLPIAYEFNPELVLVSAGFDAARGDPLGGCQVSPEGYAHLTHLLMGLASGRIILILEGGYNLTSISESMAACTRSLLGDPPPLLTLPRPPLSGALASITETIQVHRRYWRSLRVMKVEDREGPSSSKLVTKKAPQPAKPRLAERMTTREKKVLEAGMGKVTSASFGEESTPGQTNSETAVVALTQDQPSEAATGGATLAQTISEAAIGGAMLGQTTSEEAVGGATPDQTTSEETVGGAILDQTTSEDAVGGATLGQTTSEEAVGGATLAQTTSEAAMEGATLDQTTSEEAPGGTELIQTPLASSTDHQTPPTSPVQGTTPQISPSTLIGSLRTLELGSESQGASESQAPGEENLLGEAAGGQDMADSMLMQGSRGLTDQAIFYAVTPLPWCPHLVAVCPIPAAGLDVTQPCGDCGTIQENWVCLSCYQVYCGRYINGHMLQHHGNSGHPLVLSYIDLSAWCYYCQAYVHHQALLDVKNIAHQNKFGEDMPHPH

GSDME-N, Cl-caspase3 = test: Western blot of pyroptosis markers; format: cell-based; settings: HepG2, 24 h
Summary of the method: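 HepG2 cells were treated 24 h at the indicated concentrations, then lysed in RIPA with protease inhibitors (10 min on ice, 4 °C spin). Protein was measured by BCA, and equal amounts were boiled 5 min at 100 °C, run on 10–15% SDS-PAGE and transferred to PVDF. Membranes were blocked in 5% milk, probed with primaries overnight at 4 °C, then HRP secondary 1 h at room temperature. Detection was by ECL, with densitometry against β-actin; data are mean ± SD of three experiments.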

HepG2 cells [4] = test: Reactive oxygen species; format: cell-based; settings: HepG2, 24 h
HepG2 xenografts = test: HepG2 xenograft model; format: in vivo, BALB/c nude mice
Summary of the method: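 Male BALB/c nude mice, 5–6 weeks old, were housed under SPF conditions (25 °C, 65% humidity, 12-h light/dark). They were implanted subcutaneously with 1 × 10^6 HepG2 cells. […] Excised tumors were immunostained for Ac-H3, Ac-H4, cleaved caspase-3, GSDME-N and Ki67, then image-scored over 5 fields.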

HepG2 cells [5] = test: Annexin V-FITC/PI apoptosis analysis; format: cell-based; settings: 48 h

HDAC1 inhibitory activity relative to SAHA (HDAC1) | HDAC6 inhibitory activity relative to SAHA (HDAC6) | Ac-H3/H4, Cl-caspase3 and GSDME-N in tumor tissues (HepG2 xenografts; IHC at end of treatment) | SMILES | colony formation (HepG2 cells [1]) | antiproliferative activity, times higher than SAHA (HepG2) [times] | expression of Cl-PARP, Cl-caspase 3 (Cl-PARP, Cl-caspase 3) | level of acetyl-H3 and H4 (acetylated H3/H4) | G2/M (HepG2 cells [2]) [%] | S (HepG2 cells [2]) [%] | G0/G1 (HepG2 cells [2]) [%] | nuclear γH2AX levels (γH2AX) | levels of CDK4 and Cyclin D1 (CDK4 and Cyclin D1) | LDH release (HepG2 cells [3]) | GSDME N-terminal fragment level (GSDME-N, Cl-caspase3) | levels of active caspase-3 (GSDME-N, Cl-caspase3) | ROS levels (HepG2 cells [4]) | tumor growth inhibition (HepG2 xenografts; 10 mg/kg, ip, every two days, three weeks) | Ki67 immunostaining of tumor tissues (HepG2 xenografts; IHC at end of treatment) | apoptosis of HepG2 cells (HepG2 cells [5]; 0.2 µM) [%] | apoptosis of HepG2 cells (HepG2 cells [5]; 0.5 µM) [%]
tenfold better | eightfold better | induced the increase of Ac- H3/H4 | COc1ccc(N(Cc2csc(-c3ccccc3)n2)C(=O)CCCCCC(=O)NO)cc1 [Compound 15a, N^1-hydroxy-N^7-(4-methoxyphenyl)-N^7-((2-phenyl-4-thiazolyl)methyl)heptanediamide] | suppress the formation of colonies in a dose-dependent manner | ~25 | upregulate the expression of Cl-PARP, Cl-caspase 3 in a dose-dependent manner | increased the level of acetyl-H3 and H4 in a dose-dependent manner | 22.85 | 13.72 | 61.42 | induce γH2AX expression at a much lower concentration range | significantly reduced the levels of CDK4 and Cyclin D1 in a dose-dependent manner | markedly increased | elevated levels of the N-terminal fragment of gasdermin E (GSDME) | elevated | dose-dependently increased | superior inhibition observed at 10 mg/kg compared to that of SAHA | dose-dependent reduction in Ki67 immunostaining | 28.2 | 46.5
tenfold better | eightfold better | – | COc1ccc(N(Cc2csc(-c3ccc(C)cc3)n2)C(=O)CCCCCC(=O)NO)cc1 [Compound 15d, N^1-hydroxy-N^7-(4-methoxyphenyl)-N^7-((2-(4-tolyl)-4-thiazolyl)methyl)heptanediamide] | suppress the formation of colonies in a dose-dependent manner | ~15 | upregulate the expression of Cl-PARP, Cl-caspase 3 in a dose-dependent manner | increased the level of acetyl-H3 and H4 in a dose-dependent manner | 24.34 | 18.3 | 57.36 | induce γH2AX expression at a much lower concentration range | significantly reduced the levels of CDK4 and Cyclin D1 in a dose-dependent manner | markedly increased | elevated levels of the N-terminal fragment of gasdermin E (GSDME) | elevated | dose-dependently increased | – | – | 30 | 41.9
